Measured values published in ChEMBL document CHEMBL2311528, “Synthesis of spirolactone-type diterpenoid derivatives from kaurene-type oridonin with improved antiproliferative effects and their apoptosis-inducing activity in human hepatoma Bel-7402 cells” (Eur J Med Chem, 2013).
Blank lines part the entries; values can stand above or below the compound they belong to.

Columns and labels:
[1] = Antiproliferative activity against human CaEs17 cells assessed as growth inhibition by MTT assay; format: functional, cell-based
Method in brief: (§1)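 Cells treated in triplicate over a range of concentrations at 37 °C in humidified 5% CO2. At 72 h, MTT (5 mg/mL) was added for 4 h, followed by DMSO solubilisation and OD at 490 nm. IC50 is the concentration giving 50% growth inhibition, reported as mean ± S.D. of three independent experiments.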

Bel-7402 [2] = assay: Antiproliferative activity against human Bel7402 cells assessed as growth inhibition by MTT assay; format: functional, cell-based; method in brief: as §1
MGC-803 [3] = assay: Antiproliferative activity against human MGC803 cells assessed as growth inhibition by MTT assay; format: functional, cell-based; method in brief: as §1
K562 [4] = assay: Antiproliferative activity against human K562 cells assessed as growth inhibition by MTT assay; format: functional, cell-based
Method in brief: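 K562 cells in log phase seeded at 5 × 10⁴ cells/mL and treated in triplicate across a 0.39–100 range. Cultures were kept at 37 °C in humidified 5% CO2. At 72 h, MTT (5 mg/mL) was added for 4 h, formazan was dissolved in DMSO, and OD was read at 490 nm. IC50 is the concentration giving 50% growth inhibition, reported as mean ± S.D. of three independent experiments.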

Bel-7402 [5] = assay: Induction of cell cycle arrest in human Bel7402 cells assessed as accumulation at G2/M phase at 1 uM incubated for 48 hrs by propidium iodide staining based flow cytometry (reference value: 4.75%); format: functional
Method in brief: (§2)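 Bel-7402 seeded at 5.0 × 10³ cells/well and grown 24 h at 37 °C. Exponentially growing cells were treated for 48 h, alongside untreated and DMSO-solvent controls. Cells were then centrifuged, fixed overnight in 70% ethanol at 4 °C, and analysed by flow cytometry for phase distribution.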

Bel-7402 [6] = assay: Induction of cell cycle arrest in human Bel7402 cells assessed as accumulation at S phase at 1 uM incubated for 48 hrs by propidium iodide staining based flow cytometry (reference value: 31.89%); format: functional; method in brief: as §2
Bel-7402 [7] = assay: Induction of cell cycle arrest in human Bel7402 cells assessed as accumulation at G1 phase at 1 uM incubated for 48 hrs by propidium iodide staining based flow cytometry (reference value: 63.86%); format: functional; method in brief: as §2
Bel-7402 [8] = assay: Induction of cell cycle arrest in human Bel7402 cells assessed as accumulation at G2/M phase at 0.8 uM incubated for 48 hrs by propidium iodide staining based flow cytometry (reference value: 4.75%); format: functional; method in brief: as §2
Bel-7402 [9] = assay: Induction of cell cycle arrest in human Bel7402 cells assessed as accumulation at S phase at 0.8 uM incubated for 48 hrs by propidium iodide staining based flow cytometry (reference value: 31.89%); format: functional; method in brief: as §2
Bel-7402 [10] = assay: Induction of cell cycle arrest in human Bel7402 cells assessed as accumulation at G1 phase at 0.8 uM incubated for 48 hrs by propidium iodide staining based flow cytometry (reference value: 63.86%); format: functional; method in brief: as §2
Bel-7402 [11] = assay: Induction of cell cycle arrest in human Bel7402 cells assessed as accumulation at G2/M phase at 0.6 uM incubated for 48 hrs by propidium iodide staining based flow cytometry (reference value: 4.75%); format: functional; method in brief: as §2
Bel-7402 [12] = assay: Induction of cell cycle arrest in human Bel7402 cells assessed as accumulation at S phase at 0.6 uM incubated for 48 hrs by propidium iodide staining based flow cytometry (reference value: 31.89%); format: functional; method in brief: as §2
Bel-7402 [13] = assay: Induction of cell cycle arrest in human Bel7402 cells assessed as accumulation at G1 phase at 0.6 uM incubated for 48 hrs by propidium iodide staining based flow cytometry (reference value: 63.86%); format: functional; method in brief: as §2
Bel-7402 [14] = assay: Induction of apoptosis in human Bel7402 cells assessed as necrotic cells level at 1 uM incubated for 3 days by Annexin-V and propidium iodide double staining based flow cytometry (reference value: 0.5%); format: functional
Bel-7402 [15] = assay: Induction of apoptosis in human Bel7402 cells assessed as late apoptotic cells level at 1 uM incubated for 3 days by Annexin-V and propidium iodide double staining based flow cytometry (reference value: 2.4%); format: functional
Bel-7402 [16] = assay: Induction of apoptosis in human Bel7402 cells assessed as early apoptotic cells level at 1 uM incubated for 3 days by Annexin-V and propidium iodide double staining based flow cytometry (reference value: 4.5%); format: functional
Bel-7402 [17] = assay: Induction of apoptosis in human Bel7402 cells assessed as viable cells level at 1 uM incubated for 3 days by Annexin-V and propidium iodide double staining based flow cytometry (reference value: 92.6%); format: functional
Bel-7402 [18] = assay: Induction of apoptosis in human Bel7402 cells assessed as necrotic cells level at 0.8 uM incubated for 3 days by Annexin-V and propidium iodide double staining based flow cytometry (reference value: 0.5%); format: functional
Bel-7402 [19] = assay: Induction of apoptosis in human Bel7402 cells assessed as late apoptotic cells level at 0.8 uM incubated for 3 days by Annexin-V and propidium iodide double staining based flow cytometry (reference value: 2.4%); format: functional
Bel-7402 [20] = assay: Induction of apoptosis in human Bel7402 cells assessed as early apoptotic cells level at 0.8 uM incubated for 3 days by Annexin-V and propidium iodide double staining based flow cytometry (reference value: 4.5%); format: functional
Bel-7402 [21] = assay: Induction of apoptosis in human Bel7402 cells assessed as viable cells level at 0.8 uM incubated for 3 days by Annexin-V and propidium iodide double staining based flow cytometry (reference value: 92.6%); format: functional
Bel-7402 [22] = assay: Induction of apoptosis in human Bel7402 cells assessed as necrotic cells level at 0.6 uM incubated for 3 days by Annexin-V and propidium iodide double staining based flow cytometry (reference value: 0.5%); format: functional
Bel-7402 [23] = assay: Induction of apoptosis in human Bel7402 cells assessed as late apoptotic cells level at 0.6 uM incubated for 3 days by Annexin-V and propidium iodide double staining based flow cytometry (reference value: 2.4%); format: functional
Bel-7402 [24] = assay: Induction of apoptosis in human Bel7402 cells assessed as early apoptotic cells level at 0.6 uM incubated for 3 days by Annexin-V and propidium iodide double staining based flow cytometry (reference value: 4.5%); format: functional
Bel-7402 [25] = assay: Induction of apoptosis in human Bel7402 cells assessed as viable cells level at 0.6 uM incubated for 3 days by Annexin-V and propidium iodide double staining based flow cytometry (reference value: 92.6%); format: functional
[26] = target: Glutathione S-transferase P (Homo sapiens) (UniProt P09211); assay: Inhibition of glutathione S-transferase pi in human Bel7402 cell lysates at 40 uM using CDNB and GSH as substrates by spectrophotometry; conditions: Bel-7402
Chain of Glutathione S-transferase P (Homo sapiens) (P09211 2-210 limits assumed): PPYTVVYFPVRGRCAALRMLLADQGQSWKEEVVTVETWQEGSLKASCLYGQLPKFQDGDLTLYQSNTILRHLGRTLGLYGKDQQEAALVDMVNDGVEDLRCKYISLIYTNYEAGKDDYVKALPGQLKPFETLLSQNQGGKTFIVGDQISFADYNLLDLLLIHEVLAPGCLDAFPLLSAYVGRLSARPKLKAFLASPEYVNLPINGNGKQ

Bel-7402 [27] = assay: Potency index, ratio of IC50 for oridonin to IC50 for test compound against human Bel7402 cells; format: functional
[28] = Potency index, ratio of IC50 for oridonin to IC50 for test compound against human CaEs17 cells; format: functional
MGC-803 [29] = assay: Potency index, ratio of IC50 for oridonin to IC50 for test compound against human MGC803 cells; format: functional
K562 [30] = assay: Potency index, ratio of IC50 for oridonin to IC50 for test compound against human K562 cells; format: functional

SMILES: CC(=O)O[C@H]1C(=O)[C@@]2(C)[C@H]([C@H](OC(=O)c3ccccc3)[C@]3(O)C[C@H](OC(=O)[C@H](O)[C@@H](NC(=O)c4ccccc4)c4ccccc4)C(C)=C1C3(C)C)[C@]1(OC(C)=O)CO[C@@H]1C[C@@H]2O [PACLITAXEL]
IC50 [1]: 430 nM

SMILES: C=C1C(=O)[C@@]23C(=O)OC[C@]4([C@@H](OC(C)=O)CCC(C)(C)[C@H]4C=O)[C@@H]2CC[C@H]1[C@H]3OC(=O)c1ccccc1
IC50 (Bel-7402 [2]): 3050 nM
IC50 [1]: 1990 nM
IC50 (MGC-803 [3]): 2180 nM
IC50 (K562 [4]): 1400 nM

SMILES: C=C1C(=O)[C@@]23C(=O)OC[C@]4([C@@H](OC(C)=O)CCC(C)(C)[C@H]4C=O)[C@@H]2CC[C@H]1[C@H]3OC(=O)CC
IC50 (Bel-7402 [2]): 3780 nM
IC50 [1]: 2770 nM
IC50 (MGC-803 [3]): 3220 nM
IC50 (K562 [4]): 1500 nM

SMILES: C=C1C(=O)[C@@]23C(=O)OC[C@]4([C@@H](OC(C)=O)CCC(C)(C)[C@H]4C=O)[C@@H]2CC[C@H]1[C@H]3OC(=O)CCCC
IC50 (Bel-7402 [2]): 3640 nM
IC50 [1]: 2850 nM
IC50 (MGC-803 [3]): 2490 nM
IC50 (K562 [4]): 1560 nM

SMILES: C=C1C(=O)[C@@]23C(=O)OC[C@]4([C@@H](OC(C)=O)CCC(C)(C)[C@H]4C=O)[C@@H]2CC[C@H]1[C@H]3OC(=O)c1ccc(OC)cc1
IC50 (Bel-7402 [2]): 2470 nM
IC50 [1]: 1960 nM
IC50 (MGC-803 [3]): 2530 nM
IC50 (K562 [4]): 1920 nM

SMILES: C=C1C(=O)[C@@]23C(=O)OC[C@]4([C@@H](OC(C)=O)CCC(C)(C)[C@H]4C=O)[C@@H]2CC[C@H]1[C@H]3OC(=O)c1ccc(C(F)(F)F)cc1
IC50 (Bel-7402 [2]): 5090 nM
IC50 [1]: 9160 nM
IC50 (MGC-803 [3]): 5540 nM
IC50 (K562 [4]): 3150 nM

SMILES: C=C1C(=O)[C@@]23C(=O)OC[C@]4([C@@H](OC(C)=O)CCC(C)(C)[C@H]4C=O)[C@@H]2CC[C@H]1[C@H]3OC(C)=O
inhibition [26]: 7.08%
IC50 (Bel-7402 [2]): 3960 nM
IC50 [1]: 2800 nM
IC50 (MGC-803 [3]): 3470 nM
IC50 (K562 [4]): 1740 nM

Continued, in another order:

inhibition [26]: 0%
IC50 (Bel-7402 [2]): 1390 nM
IC50 (MGC-803 [3]): 1280 nM
IC50 (K562 [4]): 390 nM
SMILES: C=C1C(=O)[C@@]23C(=O)OC[C@]4([C@@H](OC(C)=O)CCC(C)(C)[C@H]4C=O)[C@@H]2CC[C@H]1[C@H]3OC(=O)c1ccccc1Cl
Activity (Bel-7402 [5]): 92.16%
Activity (Bel-7402 [6]): 0%
Activity (Bel-7402 [7]): 7.84%
Activity (Bel-7402 [8]): 53.3%
Activity (Bel-7402 [9]): 5.28%
Activity (Bel-7402 [10]): 41.69%
Activity (Bel-7402 [11]): 23.2%
Activity (Bel-7402 [12]): 20.73%
Activity (Bel-7402 [13]): 56.07%
Activity (Bel-7402 [14]): 0.6%
Activity (Bel-7402 [15]): 12.4%
Activity (Bel-7402 [16]): 21%
Activity (Bel-7402 [17]): 66%
Activity (Bel-7402 [18]): 0.3%
Activity (Bel-7402 [19]): 9.3%
Activity (Bel-7402 [20]): 9.6%
Activity (Bel-7402 [21]): 80.9%
Activity (Bel-7402 [22]): 0.1%
Activity (Bel-7402 [23]): 3.8%
Activity (Bel-7402 [24]): 8.8%
Activity (Bel-7402 [25]): 87.2%
Ratio IC50 (Bel-7402 [27]): 5
Ratio IC50 [28]: 18
Ratio IC50 (MGC-803 [29]): 4
Ratio IC50 (K562 [30]): 12
IC50 [1]: 600 nM

IC50 (Bel-7402 [2]): 1740 nM
IC50 (MGC-803 [3]): 1980 nM
IC50 (K562 [4]): 1140 nM
SMILES: C=C1C(=O)[C@@]23C(=O)OC[C@]4([C@@H](OC(C)=O)CCC(C)(C)[C@H]4C=O)[C@@H]2CC[C@H]1[C@H]3OC(=O)c1ccc([N+](=O)[O-])cc1
IC50 [1]: 1600 nM

IC50 (Bel-7402 [2]): 1510 nM
IC50 (MGC-803 [3]): 1730 nM
IC50 (K562 [4]): 870 nM
SMILES: C=C1C(=O)[C@@]23C(=O)OC[C@]4([C@@H](OC(C)=O)CCC(C)(C)[C@H]4C=O)[C@@H]2CC[C@H]1[C@H]3OC(=O)c1ccc(Cl)cc1
IC50 [1]: 1250 nM

IC50 (Bel-7402 [2]): 2090 nM
IC50 (MGC-803 [3]): 1900 nM
IC50 (K562 [4]): 1310 nM
SMILES: C=C1C(=O)[C@@]23C(=O)OC[C@]4([C@@H](OC(C)=O)CCC(C)(C)[C@H]4C=O)[C@@H]2CC[C@H]1[C@H]3OC(=O)c1ccc(C)cc1
IC50 [1]: 1830 nM
